Data set [1] addresses recombinant human PFKFB3 protein (Homo sapiens, UniProt Q16875). The data set can be described thus: Recombinant PFKFB3 kinase assay. The class given is biochemical.
Data set [2] relates to Jurkat T cell leukemia cells. Description: Cell viability, trypan blue exclusion. The class given is cell-based. Conditions: Homo sapiens, 48 h, read-out: IC50 cytotoxic effects (viability).
The test system of data set [3] is H522 human lung adenocarcinoma cells. The data set can be described thus: Cell viability, trypan blue exclusion. The class given is cell-based. To be noted: NCI-H522, 48 h, read-out: IC50 cytotoxic effects (viability).
The subject of data set [4] is Jurkat and H522 cells. The data set can be described thus: F26BP measurement in cells. The class given is cell-based, human. Conditions: three hours exposure. In outline:
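Cells plated at 1×10^5/well, 24 h in RPMI or DMEM (5% CO2, 37°C), then exposed to test compound for 3 h. Cells triturated, washed twice in PBS, dissolved in […] NaOH. F26BP measured by coupled enzyme reaction and normalized to BCA protein. Triplicate or quadruplicate; unpaired two-tailed t-test.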

The test system of another data set is Jurkat or H522 cells. The data set can be described thus: 2-[1-14C]-deoxy-D-glucose uptake. The class given is cell-based, human. To be noted: three hours exposure, Jurkat and H522. In outline: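 Jurkat or H522 cells in RPMI 1640 + 10% FCS + 50 μg/ml gentamycin at 100,000/ml, treated immediately with DMSO vehicle or test compound for 3 h. Washed in glucose-free RPMI, 30 min with inhibitor, then 1 h with 14C-2-deoxyglucose (0.1 μCi/μl stock). Ice-cold washes, 0.5% SDS lysis, scintillation counting; counts normalized to BCA protein.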

Data set [5] has as its system Jurkat and H522 cells. Description: Intracellular ATP bioluminescence assay. The class given is cell-based, human. Conditions: three hours exposure, Jurkat and H522. Put shortly:
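After plating at 1×10^5 cells/well (24 h, 37°C, 5% CO2) and 3 h test compound exposure, adherent cells were washed with cold PBS, lysed in passive lysis buffer and scraped. One freeze (−80°C)/thaw (37°C) cycle, cleared at 4°C. ATP read by firefly luciferase/D-luciferin luminescence at 560 nm against an ATP standard curve, as nmol/mg BCA protein.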

In data set [6] the test system is Jurkat T cell leukemia cells. The data set can be described thus: Annexin V / propidium iodide flow cytometry. The class given is cell-based, human. Conditions: 20 μM, five hours.
Data set [7] is described as follows: Pharmacokinetic profile after IV administration. The class given is in vivo, female C57Bl/6 mice. Conditions: plasma. In outline:
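Test compound was given IV to female C57Bl/6 mice, with 8 time points and 3 animals per time point. Plasma was extracted with acetonitrile and analysed by LC-MS/MS on a polar reverse-phase column with a 0.5% formic acid acetonitrile/water mobile phase. Tmax, Cmax, volume of distribution, half-life, clearance, AUCs and MRT were calculated from the concentration–time data.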

Data set [8] has as its system Jurkat T cell leukemia cells. Conditions: previous studies; cited from earlier work.
Setting [9] is: female, C57Bl/6, mouse, iv, 5 mg/kg.

recombinant human PFKFB3 protein, sequence (Q16875 whole entry): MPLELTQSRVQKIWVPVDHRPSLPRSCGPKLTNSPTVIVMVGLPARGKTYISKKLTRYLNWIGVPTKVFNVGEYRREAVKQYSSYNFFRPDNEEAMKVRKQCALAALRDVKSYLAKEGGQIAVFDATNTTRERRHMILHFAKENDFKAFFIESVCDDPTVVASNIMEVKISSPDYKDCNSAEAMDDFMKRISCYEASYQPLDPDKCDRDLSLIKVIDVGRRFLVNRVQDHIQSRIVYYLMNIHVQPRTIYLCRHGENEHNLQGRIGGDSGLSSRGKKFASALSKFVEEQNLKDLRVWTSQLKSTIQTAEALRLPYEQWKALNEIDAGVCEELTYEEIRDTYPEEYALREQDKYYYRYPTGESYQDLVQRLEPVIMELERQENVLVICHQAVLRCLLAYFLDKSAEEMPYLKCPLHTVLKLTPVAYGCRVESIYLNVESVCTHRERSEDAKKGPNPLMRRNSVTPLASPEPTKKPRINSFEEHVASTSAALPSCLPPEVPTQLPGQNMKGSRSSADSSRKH

Turning to `O=C(C=Cc1cccnc1)c1ccncc1` [3PO, 3-(3-pyridinyl)-1-(4-pyridinyl)-2-propen-1-one, reference compound], the IC50 in data set [1] amounted to 22.9 µM. In data set [2], the IC50 is 7.2 µM. Further, the IC50 in data set [3] was 5.57 µM. Also, the “effect on F26BP” value in the data set with Jurkat and H522 cells [4] is “reduced”. Besides, in the data set on Jurkat or H522 cells, the “effect on glucose uptake (14C-2DG)” value was “reduced”. Also, the “effect on intracellular ATP” value in the data set on Jurkat and H522 cells [5] was “reduced”. In [6], the “cells undergoing early apoptosis (Annexin V+/PI−)” value is reported as “increased”. The molecule also showed an AUC0-inf in [7] (IV, C57Bl/6 mice) of 36 ng/h/mL. Besides, in data set [7] (setting [9]), the Cmax turned out to be 113 ng/mL, the clearance was 2310 mL/min/kg and the half-life was 18 min. Further, in data set [8], the “concentrations that caused cell death” value was > 10 µM.

The record behind these values is article PMC3742633 (Molecular cancer therapeutics, 2013).
